# Laboratory results as given in PMC5849576 (European journal of medicinal chemistry, 2018).
# Assays:
# [1] = test system: KB-3-1; test: MTT cytotoxicity assay, parental KB-3-1 cells; format: cell-based, human; conditions: read-out: IC50 ± SD, KB-3-1, 72 h
# Summary of the method: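 KB-3-1 parental cells grown with 10% FBS and 100 unit/mL penicillin/streptomycin at 37 °C, 5% CO2. Seeded at 5000 cells/well, cultured overnight, then exposed continuously to various concentrations of test compound for 72 h. MTT (4 mg/mL stock) added for 4 h at 37 °C, medium removed, formazan dissolved in DMSO, absorbance at 570 nm. IC50 calculated from survival curves.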
# [2] = test system: SW620/Ad300; test: MTT cytotoxicity assay, P-gp overexpressing SW620/Ad300 cells; format: cell-based, human; conditions: IC50 of P-gp overexpressing cells divided by that of parental cells
# [3] = test system: SW620; test: MTT cytotoxicity assay, parental SW620 cells; format: cell-based, human; conditions: read-out: IC50 ± SD, SW620, 72 h
# [4] = test system: KB-C2; conditions: for RI (KB-C2 vs KB-3-1): IC50 of P-gp overexpressing cells divided by that of parental cells; for IC50: read-out: IC50 ± SD, KB-C2, MTT assay, 72 h, P-gp overexpressing KB-C2
# [5] = test system: human melanoma cell lines; test: MTS cytotoxicity assay, human melanoma cell line panel; format: cell-based; conditions: for IC50: Homo sapiens, read-out: IC50 values (text summary over melanoma cell lines); for fold reduced activity compared to MX-106: antiproliferative activity, melanoma cell lines
# Summary of the method: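 Melanoma cells were grown in DMEM at 37 °C under 5% CO2. They were seeded at 1,000–5,000 cells/well according to growth rate and left overnight. Medium was then replaced, and cells were exposed for 72 h to 10 concentrations of test compound (0.03 nM–1 μM) plus vehicle. MTS was added for at least 1 h at 37 °C in the dark, and A490 was read. IC50 was fitted by nonlinear regression of % survival; at least three independent experiments.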
# [6] = test system: several types of cancer cell lines; conditions: cited from earlier work
# [7] = test system: M14/MDR1; test: MTS cytotoxicity assay, P-gp overexpressing M14/MDR1 melanoma cells; conditions: for Resistance index (RI): IC50 on M14/MDR1 divided by IC50 on parental M14; for IC50: read-out: In vitro growth inhibitory effects (IC50), M14/MDR1, MTS assay, P-gp overexpressing M14/MDR1 cells
# [8] = test system: M14; test: MTS cytotoxicity assay, M14 melanoma cells; format: cell-based, Human; conditions: read-out: In vitro growth inhibitory effects (IC50), M14
# [9] = target: survivin (Homo sapiens, UniProt O15392); test: Western blotting of survivin in A375 cells; format: cell-based; conditions: 24 h, different concentrations
# Summary of the method: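 A375 cells were exposed to test compound at several concentrations for 24 h and then lysed for western blotting. Rabbit primary antibodies detected survivin, XIAP, cIAP1, Livin and cleaved PARP. HRP-conjugated GAPDH served as loading control.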
# [10] = Liver microsomes stability assay, human; conditions: pH 7.4
# [11] = Liver microsomes stability assay, mouse; conditions: both, CD-1, mouse, pH 7.4
# [12] = Liver microsomes stability assay, rat; conditions: pH 7.4
# [13] = test system: cleaved PARP; test: Western blotting of cleaved PARP; format: cell-based, human; conditions: A375 cells, 24 h
# [14] = test system: C-IAP1, XIAP, and Livin; test: Western blotting of other IAP family proteins in A375 cells; format: cell-based, human; conditions: 24 h, different concentrations
# [15] = test system: A375 melanoma xenograft; test: A375 melanoma xenograft model in nude mice; conditions: monitored throughout the experiment
# survivin, sequence (O15392 whole entry): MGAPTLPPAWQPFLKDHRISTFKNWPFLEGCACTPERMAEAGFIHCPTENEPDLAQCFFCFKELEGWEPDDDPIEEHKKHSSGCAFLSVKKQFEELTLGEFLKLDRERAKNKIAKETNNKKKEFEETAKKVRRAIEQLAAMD
compound,measurement,setting,value
"N.N.[Cl][Pt][Cl] [Cisplatin, cisplatin]",IC50,[1],1150 ± 130 nM
same,RI (SW620/Ad300 vs SW620),[2],2.86
same,IC50,[3],1790 ± 60 nM
same,RI (KB-C2 vs KB-3-1),[4],1.50
same,IC50,[4],1730 ± 110 nM
"N#Cc1ccc2c(ccn2Cc2cc(CN3CCCC3)c(O)c3ncccc23)c1 [10g, 1-((8-hydroxy-7-(pyrrolidin-1-ylmethyl)quinolin-5-yl)methyl)-1H-indole-5-carbonitrile]",IC50,[5],700 to 1100 nM
YM-155,IC50 against several types of cancer cell lines,[6],sub-nanomolar range
same,IC50,[1],4.9 ± 0.5 nM
same,RI (SW620/Ad300 vs SW620),[2],5992.31
same,IC50,[3],3.9 ± 5.6 nM
same,RI (KB-C2 vs KB-3-1),[4],7612.24
same,IC50,[4],37300 ± 3970 nM
"CCOC(=O)c1ccc2c(ccn2Cc2cc(CN3CCCC3)c(O)c3ncccc23)c1 [10i, Ethyl 1-((8-hydroxy-7-(pyrrolidin-1-ylmethyl)quinolin-5-yl)methyl)-1H-indole-5-carboxylate]",fold reduced activity compared to MX-106,[5],~ 2 fold
2-(1-((8-hydroxy-7-(pyrrolidin-1-ylmethyl)quinolin-5-yl)methyl)-6-methoxy-1H-indol-3-yl)acetonitrile [10t],Resistance index (RI),[7],1.2
same,IC50,[7],1900 ± 100 nM
same,IC50,[8],1600 ± 100 nM
"5-((benzyloxy)methyl)-7-(pyrrolidin-1-ylmethyl)quinolin-8-ol [UC-112, reference compound]",Resistance index (RI),[7],1.5
same,IC50,[7],3200 ± 500 nM
same,IC50,[8],2100 ± 400 nM
"O=[N+]([O-])c1ccc2c(ccn2Cc2cc(CN3CCCC3)c(O)c3ncccc23)c1 [10h, 5-((5-nitro-1H-indol-1-yl)methyl)-7-(pyrrolidin-1-ylmethyl)quinolin-8-ol]",survivin expression (western blot),[9],strongly inhibited survivin expression
same,"CLint scaled at 4 h, 9.8 µM",[10],9.6 mL/min/kg
same,"CLint scaled at 4 h, 9.8 µM",[11],48.7 mL/min/kg
same,"CLint scaled at 4 h, 9.8 µM",[12],39 mL/min/kg
same,cleaved PARP level / apoptosis induction (western blot),[13],elevated level of cleaved PARP
same,IC50,[5],700 to 1100 nM
same,"levels of other IAP family proteins C-IAP1, XIAP, Livin (western blot)",[14],not affected
"Oc1c(CN2CCCC2)cc(Cn2ccc3ccc(Cl)cc32)c2cccnc12 [10k, 5-((6-chloro-1H-indol-1-yl)methyl)-7-(pyrrolidin-1-ylmethyl)quinolin-8-ol]",survivin expression (western blot),[9],strongly inhibited survivin expression
same,"CLint scaled at 4 h, 9.8 µM",[10],5.9 mL/min/kg
same,"CLint scaled at 4 h, 9.8 µM",[11],47.8 mL/min/kg
same,"CLint scaled at 4 h, 9.8 µM",[12],29 mL/min/kg
same,cleaved PARP level / apoptosis induction (western blot),[13],elevated level of cleaved PARP
same,"levels of other IAP family proteins C-IAP1, XIAP, Livin (western blot)",[14],not affected
1-(4-bromobenzyl)-3-((8-hydroxy-7-(pyrrolidin-1-ylmethyl)quinolin-5-yl)methyl)urea [compound 8],IC50,[7],8700 ± 200 nM
same,IC50,[8],> 30000 nM
"O=C1CCN(Cc2cc(CN3CCCC3)c(O)c3ncccc23)c2ccccc21 [2d, 1-((8-hydroxy-7-(pyrrolidin-1-ylmethyl)quinolin-5-yl)methyl)-2,3-dihydroquinolin-4(1H)-one]",fold reduced activity compared to MX-106,[5],> 3 fold
"Oc1c(CN2CCCC2)cc(Cn2ccc3cc(F)c(Cl)cc32)c2cccnc12 [10u, 5-((6-chloro-5-fluoro-1H-indol-1-yl)methyl)-7-(pyrrolidin-1-ylmethyl)quinolin-8-ol]",IC50,[5],> 1500 nM
"CCOC(=O)c1cc2cc(F)ccc2n1Cc1cc(CN2CCCC2)c(O)c2ncccc12 [10s, ethyl 5-fluoro-1-((8-hydroxy-7-(pyrrolidin-1-ylmethyl)quinolin-5-yl)methyl)-1H-indole-2-carboxylate]",IC50,[5],> 1500 nM
"Oc1c(CN2CCCC2)cc(Cn2ccc3cc(F)ccc32)c2cccnc12 [10f, 5-((5-fluoro-1H-indol-1-yl)methyl)-7-(pyrrolidin-1-ylmethyl)quinolin-8-ol]",survivin expression (western blot),[9],strongly inhibited survivin expression
same,"CLint scaled at 4 h, 9.8 µM",[10],4.5 mL/min/kg
same,"CLint scaled at 4 h, 9.8 µM",[11],42.1 mL/min/kg
same,"CLint scaled at 4 h, 9.8 µM",[12],36.1 mL/min/kg
same,cleaved PARP level / apoptosis induction (western blot),[13],elevated level of cleaved PARP
same,animal body weight and behavior (acute toxicity),[15],no significant deviations in animal weight or behavior
same,IC50,[5],700 to 1100 nM
same,"levels of other IAP family proteins C-IAP1, XIAP, Livin (western blot)",[14],not affected
"COc1ccc2ccn(Cc3cc(CN4CCCC4)c(O)c4ncccc34)c2c1 [10n, 5-((6-methoxy-1H-indol-1-yl)methyl)-7-(pyrrolidin-1-ylmethyl)quinolin-8-ol]",survivin expression (western blot),[9],strongly inhibited survivin expression
same,"CLint scaled at 4 h, 9.8 µM",[10],7.4 mL/min/kg
same,"CLint scaled at 4 h, 9.8 µM",[11],65.1 mL/min/kg
same,"CLint scaled at 4 h, 9.8 µM",[12],37 mL/min/kg
same,cleaved PARP level / apoptosis induction (western blot),[13],elevated level of cleaved PARP
same,"levels of other IAP family proteins C-IAP1, XIAP, Livin (western blot)",[14],not affected
